The text below walks through data of ChEMBL document CHEMBL1142939, “Neopeltolide, a macrolide from a lithistid sponge of the family Neopeltidae” (J Nat Prod, 2007).

≈ marks a conversion by molar mass, not a printed value.

Series [1] concerns Candida albicans. Kind of series: Antifungal activity against Candida albicans ATCC 44506 at 25 ug/disk by agar diffusion assay. The class given is functional. Conditions: read-out: IZ; call rule not given here. In outline:
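Sabouraud dextrose agar plates seeded with 10^5/mL C. albicans. Disks loaded with 25 µg compound, dried and placed on the agar. Incubated 37 °C for 24 h, then the growth-inhibition zone was measured. A nystatin disk (100 IU) ran on the same plate as control.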

The test system of series [2] is Candida albicans. The series is described as follows: Antifungal activity against Candida albicans ATCC 44506 by broth dilution assay. The class given is functional. The method, boiled down:
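Broth microdilution in 96-well plates, seeded at 10^3 cells/mL. Compound tested as 2-fold dilutions from 5 to 0.4 µg/mL. Incubated 37 °C for 24 h. MIC taken as the lowest concentration completely inhibiting growth. 5-Fluorocytosine served as antifungal control.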

The subject of series [3] is A549. Kind of series: Cytotoxicity against human A549 cells ATCC CCL-185 by MTT assay. The class given is cell-based. The method, boiled down:
(§1)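 MTT cell proliferation assay following previously described protocols. Each sample assayed at least three times to derive the final IC50.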

Series [4] is described as follows: Cytotoxicity against human NCI-ADR-RES cells by MTT assay. The class given is cell-based. The method, boiled down:
as §1

Series [5] in a line: Cytotoxicity against mouse NCI-P388 cells by MTT assay. The class given is cell-based. The method, boiled down: as §1
A short description of series [6]: Cytotoxicity against p53 mutated PANC1 cells ATCC CRL1469 by MTT assay. The class given is cell-based. The conditions noted are these: human, panc-1. The method, boiled down: as §1
The subject of another series is DLD-1. Kind of series: Cytotoxicity against p53 mutated NCI-DLD1 cells by MTT assay. The class given is cell-based. Conditions: human. In outline:
as §1

The test system of series [7] is A549. Kind of series: Cell cycle arrest in A549 cells by accumulation at G1 phase at 100 nM. The class given is functional, Homo sapiens.
The test system of series [8] is A549. The series is described as follows: Cell cycle arrest in A549 cells by accumulation at S phase at 100 nM. The class given is functional, Homo sapiens.
In series [9] the test system is A549. Kind of series: Cell cycle arrest in A549 cells by accumulation at G2/M phase at 100 nM. The class given is functional, Homo sapiens.
Series [10] deals with A549. The series is described as follows: Cell cycle arrest in A549 cells by accumulation at G1 phase at 10 nM. The class given is functional, Homo sapiens.
In series [11] the test system is A549. Kind of series: Cell cycle arrest in A549 cells by accumulation at S phase at 10 nM. The class given is functional, Homo sapiens.
Series [12] concerns A549. The series is described as follows: Cell cycle arrest in A549 cells by accumulation at G2/M phase at 10 nM. The class given is functional, Homo sapiens.
In series [13] the test system is A549. Kind of series: Cell cycle arrest in A549 cells by accumulation at G1 phase at 1 nM. The class given is functional, Homo sapiens.
Series [14] relates to A549. Kind of series: Cell cycle arrest in A549 cells by accumulation at S phase at 1 nM. The class given is functional, Homo sapiens.
Series [15] concerns A549. The series is described as follows: Cell cycle arrest in A549 cells by accumulation at G2/M phase at 1 nM. The class given is functional, Homo sapiens.
Series [16] concerns A549. Kind of series: Cell cycle arrest in A549 cells by accumulation at G1 phase at 0.1 nM. The class given is functional, Homo sapiens.
Series [17] has as its system A549. Kind of series: Cell cycle arrest in A549 cells by accumulation at S phase at 0.1 nM. The class given is functional, Homo sapiens.
Series [18] has as its system A549. The series is described as follows: Cell cycle arrest in A549 cells by accumulation at G2/M phase at 0.1 nM. The class given is functional, Homo sapiens.

Take `CCC[C@@H]1C[C@H](OC)C[C@H](C)C[C@@H]2C[C@@H](OC(=O)/C=C\CCc3coc(/C=C\CNC(=O)OC)n3)C[C@H](CC(=O)O1)O2` [NEOPELTOLIDE]: in the series on Candida albicans [1], the zone of inhibition at 25 µg/disc was 17 mm. Moreover, it took 0.625 µg/mL (≈ 1.06 µM) to inhibit growth against Candida albicans [2] (MIC). The IC50 in the series on A549 [3] was found to be 1.2 nM; in [4] it was 5.1 nM; in [5], 0.56 nM. The Activity entry was “Active” in [6]; “Active” in the series with DLD-1; 63.03% in the series with A549 [7]; 22.02% in the series with A549 [8]; 14.95% in the series with A549 [9]; 59.66% in the series with A549 [10]. Besides, the Activity was determined as 30.27% with A549 [11]; 10.07% in the series on A549 [12]; 46.11% with A549 [13]; 39.95% with A549 [14]; 13.94% with A549 [15]; 46.4% in the series with A549 [16]. Moreover, the Activity is listed as 40.01% with A549 [17] and 13.59% in the series on A549 [18].
For `CC(=O)O[C@H]1C(=O)[C@@]2(C)[C@H]([C@H](OC(=O)c3ccccc3)[C@]3(O)C[C@H](OC(=O)[C@H](O)[C@@H](NC(=O)c4ccccc4)c4ccccc4)C(C)=C1C3(C)C)[C@]1(OC(C)=O)CO[C@@H]1C[C@@H]2O` [PACLITAXEL], the Activity with A549 [7] is on record as 1.56%; in the series on A549 [8], 0%; in the series with A549 [9], 98.44%.
